According to ChEMBL document CHEMBL1137873, “Synthesis of benzimidazole based analogues of sphingosine-1-phosphate: discovery of potent, subtype-selective S1P4 receptor agonists” (Bioorg Med Chem Lett, 2004):

What was measured:
[1] = molecular target: Sphingosine 1-phosphate receptor 2 (Homo sapiens, UniProt O95136); assay: In vitro binding affinity towards human Sphingosine 1-phosphate receptor 2 expressed in HEK293T cells was determined using [gamma-35S]-GTP as radioligand; na denotes not active; format: cell-based; settings: hek-293t
Outline: (§1)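 Membranes (5 µg) from HEK293T cells expressing the relevant human S1P receptor plus G-protein, incubated in GTP-binding buffer (HEPES 50 mM, NaCl 100 mM, MgCl2 5 mM, pH 7.5) with 5 µg saponin, 10 µM GDP, 0.1 nM [γ-35S]GTP and test lipid. Incubation was 30 min at 30°C. Bound label was separated by GF/C filtration and scintillation counted. EC50 is the mean of three experiments.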

[2] = molecular target: T1, Sphingosine 1-phosphate receptor 1 (Homo sapiens, UniProt P21453); assay: In vitro binding affinity towards human Sphingosine 1-phosphate receptor 1 expressed in HEK293T cells was determined using [gamma-35S]-GTP as radioligand; partial agonist; format: cell-based, HEK-293T; outline: as §1
[3] = molecular target: T2, Sphingosine 1-phosphate receptor 3 (Homo sapiens, UniProt Q99500); assay: In vitro binding affinity towards human Sphingosine 1-phosphate receptor 3 expressed in HEK293T cells was determined using [gamma-35S]-GTP as radioligand; na denotes not active; format: cell-based; settings: hek-293t; outline: as §1
[4] = molecular target: T3, Sphingosine 1-phosphate receptor 4 (Homo sapiens, UniProt O95977); assay: In vitro binding affinity towards human Sphingosine 1-phosphate receptor 4 expressed in HEK293T cells was determined using [gamma-35S]-GTP as radioligand; format: cell-based, HEK-293T; outline: as §1
T3 sequence (O95977 whole entry): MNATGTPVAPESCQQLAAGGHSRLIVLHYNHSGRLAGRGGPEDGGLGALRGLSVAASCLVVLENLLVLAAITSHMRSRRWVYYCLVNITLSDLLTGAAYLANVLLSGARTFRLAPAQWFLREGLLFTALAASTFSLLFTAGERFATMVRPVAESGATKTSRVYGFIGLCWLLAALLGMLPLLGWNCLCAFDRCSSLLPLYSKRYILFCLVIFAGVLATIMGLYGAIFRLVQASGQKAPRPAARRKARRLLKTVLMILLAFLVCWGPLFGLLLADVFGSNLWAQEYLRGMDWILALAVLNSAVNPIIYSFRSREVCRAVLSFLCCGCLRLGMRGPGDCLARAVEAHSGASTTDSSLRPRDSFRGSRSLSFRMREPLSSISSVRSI

[5] = molecular target: T4, Sphingosine 1-phosphate receptor 5 (Homo sapiens, UniProt Q9H228); assay: In vitro binding affinity towards human Sphingosine 1-phosphate receptor 5 expressed in HEK293T cells was determined using [gamma-35S]-GTP as radioligand; na denotes not active; format: cell-based; settings: hek-293t; outline: as §1
[6] = molecular target: T4, Sphingosine 1-phosphate receptor 5; assay: In vitro binding affinity towards human Sphingosine 1-phosphate receptor 5 expressed in HEK293T cells was determined using [gamma-35S]-GTP as radioligand; partial agonist; format: cell-based, HEK-293T; outline: as §1
[7] = molecular target: T1, Sphingosine 1-phosphate receptor 1; assay: In vitro binding affinity towards human Sphingosine 1-phosphate receptor 1 expressed in HEK293T cells was determined using [gamma-35S]-GTP as radioligand; format: cell-based, HEK-293T
[8] = molecular target: T2, Sphingosine 1-phosphate receptor 3; assay: In vitro binding affinity towards human Sphingosine 1-phosphate receptor 3 expressed in HEK293T cells was determined using [gamma-35S]-GTP as radioligand; format: cell-based, HEK-293T

T1 sequence (P21453 whole entry): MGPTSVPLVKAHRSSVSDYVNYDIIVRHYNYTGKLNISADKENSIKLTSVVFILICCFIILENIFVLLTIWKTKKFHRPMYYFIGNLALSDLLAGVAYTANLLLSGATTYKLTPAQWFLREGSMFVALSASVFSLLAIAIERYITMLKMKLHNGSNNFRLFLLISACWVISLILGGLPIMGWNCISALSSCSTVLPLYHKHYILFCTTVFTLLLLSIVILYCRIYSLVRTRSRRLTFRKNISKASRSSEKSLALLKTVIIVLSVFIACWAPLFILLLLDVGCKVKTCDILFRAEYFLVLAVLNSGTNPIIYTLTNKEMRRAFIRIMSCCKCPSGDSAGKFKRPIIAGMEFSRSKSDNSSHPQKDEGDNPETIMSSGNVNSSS
Sphingosine 1-phosphate receptor 2, sequence (O95136 whole entry): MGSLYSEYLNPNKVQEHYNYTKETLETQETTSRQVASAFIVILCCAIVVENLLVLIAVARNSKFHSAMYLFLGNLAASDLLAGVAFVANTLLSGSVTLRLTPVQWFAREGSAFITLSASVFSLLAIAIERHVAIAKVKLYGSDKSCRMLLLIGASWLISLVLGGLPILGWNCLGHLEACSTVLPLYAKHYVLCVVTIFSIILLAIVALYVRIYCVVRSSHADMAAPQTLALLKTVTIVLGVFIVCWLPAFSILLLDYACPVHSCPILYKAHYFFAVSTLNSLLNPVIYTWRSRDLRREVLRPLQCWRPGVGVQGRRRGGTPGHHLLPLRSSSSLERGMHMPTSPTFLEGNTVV
T4 sequence (Q9H228 whole entry): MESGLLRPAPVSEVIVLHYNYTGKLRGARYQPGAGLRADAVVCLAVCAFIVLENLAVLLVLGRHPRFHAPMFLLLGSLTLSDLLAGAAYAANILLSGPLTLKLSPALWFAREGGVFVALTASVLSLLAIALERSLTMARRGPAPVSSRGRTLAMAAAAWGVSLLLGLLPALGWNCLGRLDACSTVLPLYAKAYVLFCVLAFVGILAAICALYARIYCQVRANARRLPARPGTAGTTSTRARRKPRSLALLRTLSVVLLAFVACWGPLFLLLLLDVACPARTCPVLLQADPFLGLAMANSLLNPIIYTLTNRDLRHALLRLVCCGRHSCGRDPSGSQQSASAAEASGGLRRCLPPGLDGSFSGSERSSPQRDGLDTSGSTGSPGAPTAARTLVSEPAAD
T2 sequence (Q99500 whole entry): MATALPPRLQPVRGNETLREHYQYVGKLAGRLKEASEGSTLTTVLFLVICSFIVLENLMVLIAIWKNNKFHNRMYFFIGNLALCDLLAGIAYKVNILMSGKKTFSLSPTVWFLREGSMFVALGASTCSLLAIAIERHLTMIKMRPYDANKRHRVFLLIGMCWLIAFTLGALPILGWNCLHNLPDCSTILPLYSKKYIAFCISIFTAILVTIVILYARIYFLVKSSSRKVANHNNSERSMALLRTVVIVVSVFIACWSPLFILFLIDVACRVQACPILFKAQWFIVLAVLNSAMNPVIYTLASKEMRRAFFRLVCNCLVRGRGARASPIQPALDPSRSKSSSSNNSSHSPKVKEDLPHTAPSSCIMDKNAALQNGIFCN

Row | SMILES | EC50 [1] | EC50 [2] [nM] | EC50 [3] | EC50 [4] [nM] | EC50 [5] | EC50 [6] [nM] | EC50 [7] [nM] | EC50 [8] [nM]
1 | CCCCCCCCc1ccc2[nH]c([C@@H](N)[C@@H](C)OP(=O)(O)O)nc2c1.O=C(O)C(F)(F)F | Not Active | 240 | Not Active | 94 | – | 77 | – | –
2 | CCCCCCCCc1ccc2[nH]c([C@@H](N)COP(=O)(O)O)nc2c1.COC(=O)C(F)(F)F | Not Active | 37 | Not Active | 48 | – | 6.6 | – | –
3 | CCCCCCCCCCCCC/C=C/[C@@H](O)[C@@H](N)COP(=O)(O)O | – | – | – | 37 | – | – | 20 | 1.2

More lines, in order of falling EC50 [2], values ahead:

Row | EC50 [1] | EC50 [2] [nM] | EC50 [3] | EC50 [4] [nM] | EC50 [5] | EC50 [6] [nM] | SMILES | EC50 [7] [nM] | EC50 [8] [nM]
4 | Not Active | 2900 | Not Active | 33000 | Not Active | – | CCCCCCCCc1ccc2[nH]c([C@@H](N)[C@@H](C)O)nc2c1.O=C(O)C(F)(F)F | – | –
5 | Not Active | 2100 | Not Active | 4200 | – | 2400 | CCCCCCCCc1ccc2[nH]c([C@@H](N)CO)nc2c1.O=C(O)C(F)(F)F | – | –
6 | Not Active | 1000 | Not Active | 1200 | – | 370 | CCCCCCCCc1ccc2[nH]c(C(C)(N)COP(=O)(O)O)nc2c1.O=C(O)C(F)(F)F (stereo not drawn) | – | –
7 | Not Active | 330 | Not Active | 1600 | – | 390 | CCCCCCCCc1ccc2[nH]c([C@H](N)CO)nc2c1.O=C(O)C(F)(F)F | – | –
8 | Not Active | 21 | Not Active | 36 | – | 8.2 | CCCCCCCCc1ccc2[nH]c([C@H](N)COP(=O)(O)O)nc2c1.COC(=O)C(F)(F)F | – | –
